The text below walks through data of ChEMBL document CHEMBL1122219, “Synthesis and antiviral activity of water-soluble esters of acyclovir [9-[(2-hydroxyethoxy)methyl]guanine]” (1983).

Converted amounts (≈) assume the structure as drawn.

Holding throughout (type): functional
For assay [1], the species on record is Oryctolagus cuniculus. As to the kind of experiment: Minimum inhibitory concentration required to reduce virus induced cytopathogenicity in primary rabbit kidney cell cultures by 50% against HSV-1 ((KOS). A digest of the protocol: (§1)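 Primary rabbit kidney cell cultures infected with HSV-1 strains KOS, McIntyre or F, or HSV-2 strains Lyons, G or 196. Antiviral assays ran 3–4 days, with inhibition of virus-induced cytopathogenicity as the read-out. Cytotoxicity was checked as microscopically visible change in normal cell morphology, up to 400 µg/mL.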

The species entered for assay [2] is Oryctolagus cuniculus. As to the kind of experiment: Minimum inhibitory concentration required to reduce virus induced cytopathogenicity in primary rabbit kidney cell cultures by 50% against Vaccinia virus.
The species named for assay [3] is Oryctolagus cuniculus. As to the kind of experiment: Minimum inhibitory concentration required to reduce virus induced cytopathogenicity in primary rabbit kidney cell cultures by 50% against HSV-2 (G). A digest of the protocol: as §1
(Damage to the host cells serves as the signal in cytopathic effect assays.)

The species named for assay [4] is Oryctolagus cuniculus. As to the kind of experiment: Minimum inhibitory concentration required to reduce virus induced cytopathogenicity in primary rabbit kidney cell cultures by 50% against HSV-2 (196). A digest of the protocol:
as §1

Assay [5] is filed under the species Oryctolagus cuniculus. As to the kind of experiment: Minimum inhibitory concentration required to reduce virus induced cytopathogenicity in primary rabbit kidney cell cultures by 50% against HSV-1 (McIntyre). The essentials:
as §1

The species named for assay [6] is Oryctolagus cuniculus. As to the kind of experiment: Minimum inhibitory concentration required to reduce virus induced cytopathogenicity in primary rabbit kidney cell cultures by 50% against HSV-2 ([…]). A digest of the protocol: as §1
Assay [7] is filed under the species Oryctolagus cuniculus. As to the kind of experiment: Minimum inhibitory concentration required to reduce virus induced cytopathogenicity in primary rabbit kidney cell cultures by 50% against HSV-1 (F). A digest of the protocol:
as §1

For assay [8], the species on record is Oryctolagus cuniculus. As to the kind of experiment: Minimum inhibitory concentration required to reduce virus induced cytopathogenicity in primary rabbit kidney cell cultures by 50% against Vesicular stomatitis virus.

Turning to `Nc1nc(O)c2ncn(COCCOC(=O)CCC(=O)[O-])c2n1.[Na+]`, the MIC in assay [1] is 0.7 µg/mL; in assay [2], > 400 µg/mL; in assay [3], 0.8 µg/mL; in assay [4], 0.4 µg/mL; in assay [5], 0.5 µg/mL; in assay [6], 0.5 µg/mL. Further, the results for the MIC in assay [7] and in assay [8] were 0.7 µg/mL and > 400 µg/mL, respectively.
In the case of `[N-]=[N+]=NCC(=O)OCCOCn1cnc2c(O)nc(N)nc21`, the MIC amounted to 0.1 µg/mL (≈ 0.324 µM) in assay [1]; 150 µg/mL (≈ 487 µM) in assay [2]; 0.07 µg/mL (≈ 0.227 µM) in assay [3]; 0.07 µg/mL (≈ 0.227 µM) in assay [4]; 0.1 µg/mL (≈ 0.324 µM) in assay [5]; 0.04 µg/mL (≈ 0.13 µM) in assay [6]. This compound returned an MIC in assay [7] of 0.1 µg/mL (≈ 0.324 µM).
Turning to `Cl.NCCC(=O)OCCOCn1cnc2c(O)nc(N)nc21`, the MIC worked out at 0.2 µg/mL in assay [1]; 100 µg/mL in assay [2]; 0.15 µg/mL in assay [3]; 0.1 µg/mL in assay [4]; 0.4 µg/mL in assay [5]; 0.1 µg/mL in assay [6]. The values for the MIC in assay [7] and in assay [8] were 0.5 µg/mL and > 400 µg/mL, respectively.
Consider `CC(N)C(=O)OCCOCn1cnc2c(O)nc(N)nc21.Cl` (stereo not drawn), for which the MIC is 0.4 µg/mL in assay [1]; 70 µg/mL in assay [2]; 0.2 µg/mL in assay [3]; 0.1 µg/mL in assay [4]; 0.4 µg/mL in assay [5]; 0.07 µg/mL in assay [6]. The MIC in assay [7] was 0.4 µg/mL; in assay [8], > 400 µg/mL.
For `Cl.NCC(=O)OCCOCn1cnc2c(O)nc(N)nc21`, the MIC in assay [1] is 0.1 µg/mL; in assay [2], 125 µg/mL; in assay [3] it was 0.08 µg/mL; in assay [4], 0.07 µg/mL; in assay [5] it was 0.1 µg/mL; in assay [6] it was 0.04 µg/mL. For the same compound, the MIC in assay [7] is 0.1 µg/mL; in assay [8], > 400 µg/mL.
For the compound `Nc1nc2c(ncn2COCCO)c(=O)[nH]1` [ACYCLOVIR], the MIC in assay [1] came out at 0.08 µg/mL (≈ 0.355 µM); in assay [2], 80 µg/mL (≈ 355 µM); in assay [3], 0.06 µg/mL (≈ 0.266 µM); in assay [4], 0.06 µg/mL (≈ 0.266 µM); in assay [5], 0.1 µg/mL (≈ 0.444 µM); in assay [6] it was 0.04 µg/mL (≈ 0.178 µM). Moreover, the MIC is 0.09 µg/mL (≈ 0.4 µM) in assay [7] and > 400 µg/mL in assay [8].
With `O=c1[nH]c(=O)n([C@H]2C[C@H](O)[C@@H](CO)O2)cc1/C=C/Br` [BRIVUDINE], the MIC in assay [1] was 0.01 µg/mL (≈ 0.03 µM); in assay [2], 4 µg/mL (≈ 12 µM); in assay [3], 0.8 µg/mL (≈ 2.4 µM); in assay [4], 4 µg/mL (≈ 12 µM); in assay [5], 0.01 µg/mL (≈ 0.03 µM); in assay [6], 1 µg/mL (≈ 3 µM). The MIC in assay [7] is 0.01 µg/mL (≈ 0.03 µM); in assay [8] it was > 400 µg/mL.
As for `O=c1[nH]c(=O)n([C@H]2C[C@H](O)[C@@H](CO)O2)cc1I` [IDOXURIDINE], the MIC was 0.15 µg/mL (≈ 0.424 µM) in assay [1]; 0.1 µg/mL (≈ 0.282 µM) in assay [2]; 0.2 µg/mL (≈ 0.565 µM) in assay [3]; 0.4 µg/mL (≈ 1.13 µM) in assay [4]; 0.2 µg/mL (≈ 0.565 µM) in assay [5]; 0.2 µg/mL (≈ 0.565 µM) in assay [6]. The MIC is 0.15 µg/mL (≈ 0.424 µM) in assay [7] and > 400 µg/mL in assay [8].
